# An excerpt weighted towards active compounds, which were near 4.3% of everything screened.
# GalR3 antag: human GalR3 antagonism | inhibition, % at 3 µM | 0.44% of 360,000 active | O60755 | HEK293 GalR3-CNG cAMP membrane potential fluorescence; galR3 body fused to GalR1 C-terminus;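 active = inhibition above the screen-wide average plus 3 SD, cut at about 13% in these data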;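 note: forskolin and galanin both at EC90 stimulate the cells; cAMP rise reported by CNG channel membrane potential dye signal; 0% = forskolin plus galanin with DMSO and 100% = forskolin alone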
# Target sequence (O60755 1-299 limits assumed): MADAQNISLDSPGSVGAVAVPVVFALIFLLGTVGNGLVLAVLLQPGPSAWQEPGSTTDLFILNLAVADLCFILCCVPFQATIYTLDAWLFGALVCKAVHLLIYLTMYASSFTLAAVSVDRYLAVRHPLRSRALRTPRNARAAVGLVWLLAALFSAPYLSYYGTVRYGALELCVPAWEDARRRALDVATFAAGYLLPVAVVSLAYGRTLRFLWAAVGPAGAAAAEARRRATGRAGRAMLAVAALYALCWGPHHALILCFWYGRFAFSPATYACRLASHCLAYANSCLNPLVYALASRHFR
# OX1R antag-1: OX1R (human) antagonism; inhibition, % at 6.6 µM; 1.8% of 330,000 active; OX1R-expressing cells, FRET antagonist read-out; O43613; in the data active = inhibition mostly above about 38%, no sharp cut-off; inactive = mostly below about 40%;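 note: 0% = agonist challenge alone and 100% = reference antagonist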
# TAAR1 agonist: human TAAR1 agonism. 0.99% of 360,000 active. activation, % at 3 µM. Q96RJ0. CHO RD-HGA16 TAAR1, Fluo-8 calcium fluorescence; vehicle wells 0%, saturating PEA agonist 100%;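 active = activation above the mean activation of all test compounds in the run plus 3 SD, cut at about 38% in these data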
# Target sequence (Q96RJ0 whole entry, looked up): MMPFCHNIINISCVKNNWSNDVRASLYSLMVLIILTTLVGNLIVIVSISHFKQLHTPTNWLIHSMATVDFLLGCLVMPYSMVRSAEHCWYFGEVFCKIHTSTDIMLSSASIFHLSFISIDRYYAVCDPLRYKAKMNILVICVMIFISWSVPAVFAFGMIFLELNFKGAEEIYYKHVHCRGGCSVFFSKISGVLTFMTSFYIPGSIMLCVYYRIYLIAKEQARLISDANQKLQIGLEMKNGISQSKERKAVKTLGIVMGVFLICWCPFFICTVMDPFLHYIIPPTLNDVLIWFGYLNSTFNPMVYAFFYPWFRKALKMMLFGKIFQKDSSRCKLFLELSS
#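 System: CHO RD-HGA16 cells carrying human TAAR1 plus Gα16; Incubation: 17-24 h seeding, 75 min 37 °C dye, 30 min RT; Measured by: Fluo-8 fluorescence, 5 s baseline then 140 s kinetic read; Control set: DMSO and PEA EC100; Replication: single well for each compound.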
# OX1R antag-2: blocks the human orexin 1 receptor; O43613; CHO/OX1R cells, Fluo-8 calcium fluorescence, orexin A; inhibition, % at 5 µM; 0.43% of 330,000 active; AID 434989;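 active = inhibition above its plate's threshold, mean inhibition of all tested compounds on the plate plus 3 SD, cut at about 37% in these data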;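 note: 0% = orexin A challenge wells and 100% = SB-334867-A antagonist wells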
# TAAR1 antagonist: antagonists of human TAAR1 | AID 624466 | inhibition, % at 3 µM | CHO RD-HGA16 TAAR1, Fluo-8 calcium fluorescence, antagonist | 1.5% of 360,000 active;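 active = inhibition above a per-plate cutoff, the mean inhibition of test compounds on that plate plus 3 SD, cut at about 49% in these data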;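 note: 0% = DMSO plus EC80 beta-PEA response and 100% = DMSO alone without agonist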
#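 System: CHO RD-HGA16 cells bearing hTAAR1. Reagent: EC80 β-phenethylamine stimulus. Schedule: seeding 17-24 h prior, 75-min 37 °C, 30-min RT dye loading. Signal: Fluo-8 intracellular calcium dye fluorescence, real-time kinetic reads. Read-out: % inhibition from peak post-agonist over basal fluorescence ratio. Benchmarks: vehicle wells and EC80 agonist wells. Replicates: n of 1.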
# CHO parental Ca: counter-screen: ATP calcium response change in parental CHO cells; parental CHO-K1, ATP-induced calcium, Fluo-8 fluorescence; inhibition, % at 5.6 µM; 0.63% of 330,000 active;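 active = inhibition above that plate's mean sample inhibition plus 3 SD, cut at about 26% in these data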;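 note: 0% = ATP-challenged DMSO wells and 100% = DMSO wells without ATP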
#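 Material – parental CHO cells · Reagent – ATP stimulus · Compound – single nominal dose of 5.6 µM per compound · Detection – Fluo-8 fluorescence · Read-out basis – percent inhibition of calcium signal · Controls – ATP-challenged DMSO wells low, unchallenged DMSO wells high · Repeats – no replicates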
# Active calls of the source: *; . = not tested or not shown.
SMILES,GalR3 antag,OX1R antag-1,TAAR1 agonist,OX1R antag-2,TAAR1 antagonist,CHO parental Ca
O=C1/C(=C/c2cccc([N+](=O)[O-])c2)Oc2cc(O)ccc21,-9,29*,10,14,2,1
COc1cccc(NC(=O)COC(=O)c2c3c(nc4ccccc24)CCC(C)C3)c1 (stereo not drawn),-5,36*,10,13,45,-4
O=C1[C@H]2[C@@H](c3ccccc3)N[C@]3(CCCN(Cc4ccc(C(F)(F)F)cc4)C3=O)[C@H]2C(=O)N1Cc1ccccc1,-5,.,12,.,50*,.
Cc1ccn2cc(C(=O)Nc3ccccc3N3CCOCC3)nc2c1,-3,18,11,-26,23,-13
COc1ccccc1N(C)S(=O)(=O)c1ccc(C(=O)NCCc2ccc(F)cc2)cc1,-10,21,16,-21,42,-3
COc1ccc(N2CCN(C(=O)c3ccc(CS(=O)(=O)c4ccc(Br)cc4)o3)CC2)cc1,-7,8,3,-11,2,-13
Cc1cc(F)ccc1-c1cc(C(=O)NCc2ccc(C(F)(F)F)cc2)[nH]n1,-7,.,56*,.,71*,.
O=C(NC1CCCC1)c1ccc2c(c1)S(=O)(=O)c1ccccc1C2=O,0,65*,14,-16,24,-16
Cc1ccccc1NC(=O)CSc1nnc2ccc(-c3cccnc3)nn12,-1,54*,2,-19,-3,-7
Clc1cc(Cl)cc(CN2CCN(c3ncc(Cc4ccccc4)cn3)CC2)c1,-7,.,0,.,-40,.
COc1cc2sc(-c3ccc(S(C)(=O)=O)cc3)c(C(=O)NCCCCO)c2cc1OC,-8,5,8,3,17,1
Oc1ccccc1-c1cc(-c2ccc3c(c2)OCCO3)n[nH]1,-3,59*,6,18,20,-3
NC(=O)c1cc(S(=O)(=O)NCc2cccs2)cs1,-6,1,2,-10,-9,-6
O=C(NCCSc1ncc(-c2ccc(F)cc2)[nH]1)c1ccc2c(c1)OCO2,-3,26,2,-7,-1,-24
Cc1cccc(NC(=O)c2ccc(N(C)C3CCCCC3)c([N+](=O)[O-])c2)n1,-7,30,8,-28,63*,-4
O=C(Nc1c2ccccc2nc2ccccc12)C(Cl)(Cl)Cl,.,69*,.,1,.,1
CCOc1ccc(Br)cc1S(=O)(=O)N1CCCN(C)CC1,-6,4,0,-11,-7,-20
CC1=CC(=O)C(C(C)C)=C/C1=C(\c1cc(C(C)C)c(OP(=O)(O)O)cc1C)c1ccccc1C(=O)O,-10,0,0,-13,-14,1
COc1cc(OC)cc(-c2nc3cc(C)ccc3o2)c1,0,42*,6,-3,3,-16
CC(=O)Oc1c(C)cc(Cl)cc1C(=O)Nc1ccc([N+](=O)[O-])cc1Cl,6,71*,12,-4,26,15
O=C(CSc1ncccn1)N/N=C/c1cccc([N+](=O)[O-])c1,-6,72*,2,-10,-1,8
CC(=O)N(C)c1ccc(N=NC2C(=O)N(C(N)=S)N=C2C)cc1 (stereo not drawn),-2,62*,3,-3,11,-5
C#CCN(C[C@H]1[C@H](OC(=O)Nc2cccs2)[C@H](OC(=O)Nc2cccs2)CN(C(=O)OC(C)C)N1C(=O)OC(C)C)S(=O)(=O)c1ccc(C)cc1,-4,.,0,.,-1,.
CN(C)S(=O)(=O)Oc1cccc(C(=O)Nc2ccc(Cl)c(Cl)c2)c1,-2,53,41*,23,61*,9
Cn1cccc1C1Nc2ccccc2NC2=C1C(=O)CC(C)(C)C2 (stereo not drawn),-1,10,16,-33,56*,-25
SMILES,GalR3 antag,OX1R antag-1,TAAR1 agonist,OX1R antag-2,TAAR1 antagonist,CHO parental Ca
CSc1nnc2c(n1)OC(c1ccc(C(=O)O)cc1)N(C(C)=O)c1ccccc1-2 (stereo not drawn),0,50*,0,-3,-2,-5
O=C(Nc1cccc([N+](=O)[O-])c1)ONC1=NCCCCC1,-3,17,5,-4,-16,0
CCOc1cccc2cc(C(=O)N3CC(C)OC(C)C3)c(=O)oc12 (stereo not drawn),-7,7,-1,-16,-11,15
O=C1NC(=S)SC1=Cc1ccccc1Cl,-4,.,2,.,-33,.
C=CCN(C(C(=O)OC)C(C)C)S(=O)(=O)CCNCc1ccccc1 (stereo not drawn),-6,.,1,.,16,.
CCCS(=O)(=O)c1nc(S(=O)(=O)c2ccc(C)cc2)c(N2CCC(C(N)=O)CC2)s1,-3,19,5,-16,4,-9
CCOC(=O)c1ccc(NC(=S)N2CCC(O)CC2)cc1,-3,8,2,-14,-17,-6
O=C(Nc1ccc(Cl)cc1)Nc1cc([N+](=O)[O-])ccc1F,1,16,7,14,11,3
CCOc1ccc2nc3ccc4[nH]onc4c3c2c1,-3,44*,-2,43,26,-8
CC(C)(O)c1ccccc1CC[C@@H](SCC1(CC(=O)O)CC1)c1cccc(/C=C/c2ccc3ccc(Cl)cc3n2)c1,.,15,.,-18,.,-10
Cc1ccc(CNc2nc(NCc3ccccc3)nc3ccsc23)c(C)c1,-10,.,37,.,54*,.
CC1CCCCC12NC(=O)N(CC(=O)N1CCN(C(=O)c3ccco3)CC1)C2=O (stereo not drawn),-2,-1,13,-9,-9,-10
COCCNC(=O)C1(C)CCN(Cc2csc(-c3ccc(Cl)cc3)n2)C1 (stereo not drawn),-5,.,-1,.,-6,.
Clc1ccc(-c2cc(C3CCNCC3)[nH]n2)cc1,-7,18,4,-8,18,-17
Cc1ccc(NC(=O)C(C)OC(=O)c2n[nH]c3ccccc23)cc1 (stereo not drawn),-5,29,-2,-30,4,-7
COc1cccc(NC(=O)Nc2nnc(N3C(C)CCCC3C)s2)c1 (stereo not drawn),6,10,0,-20,-21,-24
Nc1ccc(-c2c3ccc(=O)cc-3oc3cc(O)ccc23)cc1C(=O)O,-10,69*,212*,84*,68*,70*
CCOc1ccc(-c2nn3c(-c4ccccc4)nnc3s2)cc1,-5,64*,12,-1,28,-14
O=C(CSc1ncccn1)NC(=O)NC1CCCC1,-7,.,0,.,6,.
COc1ccc(OC)c(N(CC(=O)NCCSCc2ccco2)S(=O)(=O)c2ccc(OC)c(OC)c2)c1,2,31,13,7,79*,-4
Cc1cccn2c(=O)c3cc(C(=O)NCc4ccco4)c(=N)n(C(C)C)c3nc12,-4,38,0,-30,-8,-26
COc1ccc(N2C(=O)c3n[nH]c(C)c3C2c2cccc(C(F)(F)F)c2)cc1 (stereo not drawn),-3,.,3,.,-18,.

# Source: PubChem
